Reference: the EternaBench riboswitch data

Tested on: MS2 coat protein
Assay: apparent Kd, MS2 coat protein; higher = weaker binding; RNA-MaP array; FMN 200 µM where present
In short: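 Green signal was scaled to red-channel RNA signal and control-cluster median Fmax, and the apparent Kd was taken as the median of filtered per-cluster binding-curve fits. The binding series used SNAP-549-labelled MS2 coat protein from 0.7 or 1.5 nM, doubling to 3 µM, on designs transcribed by stalled E. coli RNA polymerase on Illumina sequencing-chip clusters. Each series ran without and then with constant ligand in 100 mM Tris-HCl pH 7.5, 80 mM KCl, 4 mM MgCl2, BSA, DTT, yeast tRNA and Tween-20.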

[1] = designed as: OFF switch for flavin mononucleotide, no ligand
[2] = ligand present: flavin mononucleotide, designed as: OFF switch for flavin mononucleotide
[3] = designed as: ON switch for flavin mononucleotide, no ligand
[4] = ligand present: flavin mononucleotide, designed as: ON switch for flavin mononucleotide

Sequence | apparent Kd [1] | apparent Kd [2] | apparent Kd [3] | apparent Kd [4]
UUCGGCGCAGGAUAUGCAGUUCUGUGUUGAAUCGGCGCGGGACAUGAGGAUCACCCAUGUAGAAGGGUGUUGGG | 374 nM | 239 nM | – | –
UGUCGGAGCAGAGGAUAUUACAUGAGGAUCACCCAUGUAUGAACCAAUAGCUGGAAACAGCAAUGUAAGAAGGAUGCUCCGACA | 7.14 nM | 31.4 nM | – | –
UUGCUACAUGAGGAUCACCCAUGUCAGGAUAUUGUCUAUACCGUGGAAGCUGUGUCGAUAAGAAGGGACUGUCU | 24.1 nM | 41.6 nM | – | –
UUACCUCAUGAGAAGGACAUGAGGAUCACCCAUGUAGGAUAUCAUGGGUCAGUGGAAUUGAAUCUUCGGAUUCAAUAACUCUAU | – | – | 114 nM | 34.5 nM
AAUUAUUUACAGAAGGAGUAAGAUUAUGUAUUACUAGGAUAUGUUCACAUGAGGAUCACCCAUGUACUAGUAGGUUUUUUAUGU | 6.96 nM | 7.66 nM | – | –
AAGAAGUCAGGAUAUACAUGAGGAUCACCCAUGUAAAAGAAAGAAAAGGGAAAGAAAAGUAGAAGGGACAAGAA | 26.7 nM | 32.2 nM | – | –
ACAUGAGGAUCACCCAUGUUUGCAUAGGAUAUUGAGGAUUAGGGAUGUUUUUUUGGAUUUGCCCACAAGAAGGAUGUAUGUUUU | – | – | 8.56 nM | 7.96 nM
UUGUUAGGGAGAGGAUAUUGACAUGAGGAUCACCCAUGUAUUUGGGAGUGUUUACUGAAUUCUUACGAGAAGGCUUACGAAAUU | 329 nM | 246 nM | – | –
UGGGAUGGCUAGAAGGCUCCGUAUACUAAAGGGAGAGGAUAUGGCACAUGAGGAUCACCCAUGUGUACCUGUAGGUGAUCCACA | 276 nM | 70 nM | – | –
GUGGUCAGACAUGAGGAUCACCCAUGUGGAAUAAAUAAGGAGAAGGAUAUAGAAUAUAGGAUAUACUAGAAGGUCUGGUUGGUG | – | – | 67.3 nM | 73.1 nM
UAUACACAUGAGGAUCACCCAUGUGAGGAUAUGUAAAAAAAACCGACGGUUUUUUUUUACAGAAGGCACAUAUA | 51.6 nM | 53.5 nM | – | –
GUCGGGUCUCACGCGUCGGUCCACAUGAGGAUCACCCAUGUCAAGGAUAUAGCGUCUUCCGGGCGUUAGAAGGUGGCCAUUGGU | 26.6 nM | 61 nM | – | –
GGAUCCAACACAGGAUAUGCUGGACUUUGUCCAGCAGAAGGGUGAAGAACAUGAGGAUCACCCAUGUGGAUCCAUAUAUGUAAU | – | – | 273 nM | 16.6 nM
AUGCCUAAUGAGAAGGUGUGUAUAAAUUAUAUACAAGGAUAUCGGUCAAGCAUGAAAACAUGAGGAUCACCCAUGUUAAGGCAU | – | – | 7.77 nM | 6.72 nM
UUGGUUGUCGUAGGAUAUGUAGGAUAUUCCUACAUGAGGAUCACCCAUGUUAGCAUGGAAGAAGGACAGAAGGACGAUGACCAU | – | – | 1010 nM | 16.9 nM
GGUGGACAUGAGGAUCACCCAUGUGAGGAUAUCGGCUAUCUUAUCGCUGUCGGUUGCUCGAGAAGGCACAUUGU | 76.7 nM | 195 nM | – | –
CUCACGUUAGUAGGAUAUCCGACAUGAGGAUCACCCAUGUCACUACGCCUCAAGGGAAGGUGUAAGGAGAAGGGCUGAUAAAUA | – | – | 178 nM | 88.3 nM
CGCAACUCAGAUCUUUUGAACAUGAGGAUCACCCAUGUAUUGAGAAGGAGCUGGAAGAGAGACAGCUAGGAUAUCAGAGUUGCG | 5.4 nM | 5.73 nM | – | –
UUAGGCGACCAGAAGGGUGACAUGAGGAUCACCCAUGUAGAUGUGUUCCCGCUUGGGAGCCGUCCACAGGAUAUGGUUGGUUAG | – | – | 35.7 nM | 16.8 nM
GGAUCGGACAGAGGAUAUACGUGCUAGAGAUACUAGCAAAAUUUCCUCACAUGAGGAUCACCCAUGUAGAAGGCUGUCCUAUCG | 15.9 nM | 327 nM | – | –
GGUACCAUCACAGGAUAUGCUUUCCUUUGGGAAGCAGAAGGGUGUAACAUGAGGAUCACCCAUGUGGUGCCAGGGCGUGAGCCU | – | – | 216 nM | 16 nM
GUAGCAUACCGAGGAUAUUCAUAUAAUAAAUAAACAUGAGGAUCACCCAUGUGGCGAAAGCCUUGGGAGAAGGCGGAAUGCUAC | – | – | 647 nM | 37.3 nM
UGGUACUAGGGAGGAUAUGGGAAGAUACAUGAGGAUCACCCAUGUUUAAGAAUGCCGAGAGGCAACUAGAAGGCCCUAGUAUCU | – | – | 382 nM | 18.9 nM
UUAAGUUCAGGAUAUGAUGUUUUAAACAUGAGGAUCACCCAUGUAGAUCCUGAAUUAACAUCAGAAGGGAAUAUUU | 37.5 nM | 217 nM | – | –
CUUUUGUGAGGAUAUCAGUAGUAAAUAUAUAAAAUUACUACUGAGAAGGCACAUGAGGAUCACCCAUGUUCCUC | 38.1 nM | 274 nM | – | –
UAUAUAUAGUAAGGAUAUGUAAUUAAUUUAUAAACAGAAGGUACUGACAUGAGGAUCACCCAUGUUUUAGUGUGGGCAUGUAGA | 95.3 nM | 155 nM | – | –
ACGGUGGUCACAGGAUAUCCGGCCCGCGUGCUCGGAGAAGGGUGACUCAGAACCACAUGAGGAUCACCCAUGUGCCUUGCCGUA | – | – | 122 nM | 25.1 nM
UUGGAUAUCACAGGAUAUGCUAAGGAUACCUUAGCAGAAGGGUGAUCCAUCCUAUGGCUGUACAUGAGGAUCACCCAUGUGUCA | – | – | 246 nM | 73.6 nM

Sequence | apparent Kd [1] | apparent Kd [2] | apparent Kd [3] | apparent Kd [4]
GGUGGACAUGAGGAUCACCCAUGUGAGGAUAUCGGCUGGUACGUGUUGGCUGGCUUCUCGAGAAGGCACAUAGU | 64.7 nM | 75.4 nM | – | –
AUAAAUAUAGCGAUAUGAUCGAGAGAUCAUGUCGCUAAUAUUAGAAGGACAUGAGGAUCACCCAUGUAGGAUAUGGGAGUAUAA | – | – | 107 nM | 55.1 nM
GUAGAGAUUACAUGAGGAUCACCCAUGUCAGAACGGGUAAUCAGAAGGUAUUAUUAGAGAAAGGGUAAGGAUAUGAUUUUUUAU | – | – | 735 nM | 617 nM
UUGUUGUCAGGAUAUCGUUAAUUUAAUUGUUUGUAUUAGUUCGAGAAGGGACAUGAGGAUCACCCAUGUUUUUU | 25.6 nM | 51.5 nM | – | –
GUCGGAAACGACAAUGAUAGGACUGAGGAUAUACAUAAGUAAGUCCACACAUGAGGAUCACCCAUGUAGAAGGCAGUCCUAUCU | 21.9 nM | 187 nM | – | –
AAAAAGCGAGGAUAUGCGGGCGGGUGCGGCCAGCCGAUGUGACAUGAGGAUCACCCAUGUAGAAGGCGCAAAAA | 12.3 nM | 15.1 nM | – | –
CAAUCUCAGAUAGGAUAUAUAGGAUAACUUAAGACCUAACAUGAGGAUCACCCAUGUGAUUAUUCGUAGAAGGAUCAUUGAACC | – | – | 205 nM | 190 nM
UCGUGUUAUACAGGAUAUGUUUAGGUUUAUUCAUUCAGUUAUUAAUUUAUGACAGAAGGGUAUACAUGAGGAUCACCCAUGUCA | 761 nM | 306 nM | – | –
GGUUUGGGAGGAUAUGGCUUGAAUGACAUGAGGAUCACCCAUGUAAGUGGAUCUUCCGGGCCAGAAGGCUCGGGCC | 63.8 nM | 136 nM | – | –
UAUGCACAUGAGGAUCACCCAUGUGAGGAUAUAGGUCGUGUGCGUUCACGCAUCGUACUUAGAAGGCACUGCGG | 46.9 nM | 92.5 nM | – | –
AGAAACUACGAGAAGGACAUGUGGAAAACCGCAAACAUGAGGAUCACCCAUGUAGGAUAUCGUAGUUUCAGGAUCGUGAGAUCA | 772 nM | 148 nM | – | –
CAAAGUUGGUAAGGAUAUCCCACAUUAUUCUGACCCGUGCAAGCUACAUGAGGAUCACCCAUGUGGGAGAAGGUGCGUUAUAGA | 121 nM | 160 nM | – | –
GGAUGUCAAAGACAUCCAUAACGAACAUGAGGAUCACCCAUGUAGGAUAUGCUACUCAAAGAGUAGCAGAAGGACAUGUGCCUU | 33.6 nM | 269 nM | – | –
AGUUAAUGCACAUGAGGAUCACCCAUGUCACUUUAUAGAAGACAGGAUAUGCAUGCCAUCAAUGUGCAGAAGGGUCAUCACCGA | – | – | 81 nM | 195 nM
UCAACCGGCGCCGGUUGAACAUGAGGAUCACCCAUGUACUCCAGAAGGCCGCCCAAGAACGGAGUGGAGGAUAUGGAAGUUCUC | – | – | 47.2 nM | 30.1 nM
AGUGACGACACAGGAUAUGCUGGACUUUGUCCAGCAGAAGGGUGUUAACAUGAGGAUCACCCAUGUAUCGUCACCAAAUUUAAU | – | – | 628 nM | 34.1 nM
CAAGAUGUCUGGUAAUUGCGUACACAGGAUAUGGAUUGUUACAUGAGGAUCACCCAUGUUUCCUUUCAGAAGGGUGUAUCAUGU | – | – | 208 nM | 20.5 nM
GGUUCACGAGGAUAUCGAUUUUAGUACAUGAGGAUCACCCAUGUUGUCCAGGUUUCGAUUCGAGAAGGCGUGAACC | 22.8 nM | 22.5 nM | – | –
UUAAAUCAUGUAGGAUAUGCAUGGCGAAGCUACGCAGAAGGACAUGAGGAUCACCCAUGUUAAAGCUACCGGAUACGGUGGCAA | 109 nM | 195 nM | – | –
AUCAUGUGAGGAUAUAAAAUGAAUAUAAAUUAUUAUCUUGAUUAGAAGGCACAUGAGGAUCACCCAUGUCUGAA | 32.5 nM | 39.2 nM | – | –
UUUACAUGAGGAUCACCCAUGUCUUGAAAGAUUAGUUCUGGUGAGGAUAUACAUGAUAAAGAAUUGUAGAAGGCACUGGGUACA | – | – | 113 nM | 33.1 nM
CCUCUACAUGAGGAUCACCCAUGUGAGGAUAUCUCGGAGCAGCCACUUAAGGCACUCCAGAGAAGGCACGUGUA | 18 nM | 25.7 nM | – | –
AACAGUACAGGAUAUACAUGAGGAUCACCCAUGUGAGAAUUAAGUGGCGUACCACAAUGUAGAAGGGUACUGGA | 77.4 nM | 65.5 nM | – | –
GGGUACAUCGGAGGAUAUCAUGUUAAUACAUGAGGAUCACCCAUGUCGAUGGAGACAUCGGAGAUUGAGAAGGCCGAUGUACCG | – | – | 322 nM | 11.4 nM
CGUGCGUAUGUGAGGAUAUGCUGGUCCUUGGAUCGGCAGAAGGCACAUGAGGAUCACCCAUGUGGUGUCGUUCU | 172 nM | 23.1 nM | – | –
UUAUAUAGUGUGAGGAUAUGCUGGUCCUUGGAUCAGCAGAAGGCACAUGAGGAUCACCCAUGUAGUUUAUUUUU | 25.4 nM | 144 nM | – | –
AUAUCUCUAUAAGUUCCAAUACGAACAUGAGGAUCACCCAUGUAGGAUAUGCUAGAAGUAGAGUUGCAGAAGGACAAGUACCUU | 7.48 nM | 6.75 nM | – | –
